≈ marks a conversion by molar mass, not a printed value.
Assays:
[1] = system: Mycobacterium tuberculosis; assay: Antitubercular activity against Mycobacterium tuberculosis H37Rv ATCC 27294 by microplate Alamar blue assay; type: functional
Method in brief: (§1)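 M. tuberculosis H37Rv (ATCC 27294) in BACTEC 12B medium; broth microdilution, Microplate Alamar Blue readout. MIC taken as lowest concentration giving 90% reduction in fluorescence versus controls.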

[2] = system: MCF7; assay: Cytotoxicity against human MCF7 cells at 20 ug/ml after 48 hrs by SRB assay; type: functional
Method in brief: (§2)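 MCF7, NCI-H460 and SF-268 cells were kept in RPMI-1640 with 5% fetal bovine serum, then seeded and preincubated in microtiter plates. Compound was added at two fixed concentrations and incubated for 48 h. The endpoint was sulforhodamine B protein staining, reported as percent growth of treated cells relative to untreated controls.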

[3] = system: MCF7; assay: Cytotoxicity against human MCF7 cells at 4 ug/ml after 48 hrs by SRB assay; type: functional; method in brief: as §2
[4] = system: NCI-H460; assay: Cytotoxicity against human NCI-H460 cells at 20 ug/ml after 48 hrs by SRB assay; type: functional; method in brief: as §2
[5] = system: NCI-H460; assay: Cytotoxicity against human NCI-H460 cells at 4 ug/ml after 48 hrs by SRB assay; type: functional; method in brief: as §2
[6] = system: SF-268; assay: Cytotoxicity against human SF268 cells at 20 ug/ml after 48 hrs by SRB assay; type: functional; method in brief: as §2
[7] = system: SF-268; assay: Cytotoxicity against human SF268 cells at 4 ug/ml after 48 hrs by SRB assay; type: functional; method in brief: as §2
[8] = system: Vero; assay: Cytotoxicity against african green monkey Vero cells after 72 hrs by MTT assay; type: cell-based, Chlorocebus sabaeus
[9] = Selectivity index, ratio of IC50 for african green monkey Vero cells to MIC for Mycobacterial tuberculosis H37Rv ATCC 27294; type: functional
Method in brief: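 SI calculated as IC50/MIC, where MIC (H37Rv, Alamar Blue microdilution in BACTEC 12B medium) is the lowest concentration cutting fluorescence 90% versus controls.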

[10] = system: Mycobacterium tuberculosis; assay: Antitubercular activity against Mycobacterium tuberculosis H37Rv ATCC 27294 at <0.2 ug/ml by microplate Alamar blue assay; type: functional; method in brief: as §1

Compound | MIC [1] | Activity [2] | Activity [3] | Activity [4] | Activity [5] | Activity [6] | Activity [7] | IC50 [8] | Selectivity Index [9] | inhibition (INH) [10]
Nc1c2ccccc2nc2oc3ccccc3c12 | > 100 µg/mL | 113% | 114% | 107% | 110% | 72% | 84% | – | – | –
CC(=O)c1ccc(Nc2c3ccccc3nc3oc4ccccc4c23)cc1 | 14.6 µg/mL (≈ 41.3 µM) | 49% | 106% | 20% | 64% | 63% | 109% | – | – | –
c1ccc(Nc2c3ccccc3nc3oc4ccccc4c23)cc1 | 5.35 µg/mL (≈ 17.2 µM) | 44% | 118% | 53% | 104% | 76% | 118% | 6.14 µg/mL (≈ 19.8 µM) | 1.15 | –
CC(=O)c1ccc(Oc2c3ccccc3nc3oc4ccccc4c23)cc1 | > 100 µg/mL | 88% | 100% | 62% | 104% | 100% | 104% | – | – | –
CCOc1c2ccccc2nc2oc3ccccc3c12 | 1.44 µg/mL (≈ 5.47 µM) | 77% | 99% | 84% | 92% | 90% | 86% | 10.34 µg/mL (≈ 39.3 µM) | 7.18 | –
CO[C@H]1/C=C/O[C@@]2(C)Oc3c(C)c(O)c4c(O)c(c(/C=N/N5CCN(C)CC5)c(O)c4c3C2=O)NC(=O)/C(C)=C\C=C\[C@H](C)[C@H](O)[C@@H](C)[C@@H](O)[C@@H](C)[C@H](OC(C)=O)[C@@H]1C [RIFAMPIN] | 0.125 µg/mL (≈ 0.152 µM) | – | – | – | – | – | – | 100 µg/mL (≈ 122 µM) | 400 | –
CNc1c2ccccc2nc2oc3ccccc3c12 | < 0.2 µg/mL | 99% | 100% | 99% | 102% | 86% | 98% | 5.55 µg/mL (≈ 22.4 µM) | >27.75 | –
COc1ccc(Nc2c3ccccc3nc3oc4ccccc4c23)cc1 | 2.63 µg/mL (≈ 7.73 µM) | 35% | 109% | 17% | 83% | 87% | 111% | 3.63 µg/mL (≈ 10.7 µM) | 1.38 | –
c1ccc(Oc2c3ccccc3nc3oc4ccccc4c23)cc1 | > 100 µg/mL | 64% | 94% | 91% | 99% | 108% | 108% | – | – | –
COc1cccc(Nc2c3ccccc3nc3oc4ccccc4c23)c1 | 17.8 µg/mL (≈ 52.4 µM) | 84% | 107% | 46% | 99% | 60% | 97% | – | – | –
COc1c2ccccc2nc2oc3ccccc3c12 | < 0.2 µg/mL | 92% | 102% | 68% | 90% | 98% | 98% | 11.77 µg/mL (≈ 47.2 µM) | >58.85 | 99%
CN(C)c1c2ccccc2nc2oc3ccccc3c12 | < 0.2 µg/mL | 48% | 87% | 76% | 108% | 91% | 102% | > 30 µg/mL | >150 | –

Source: ChEMBL document CHEMBL1154715, “Identification of benzofuro[2,3-b]quinoline derivatives as a new class of antituberculosis agents” (Eur J Med Chem, 2010)
